Measurements as given in ChEMBL document CHEMBL1144463, “Rapid bactericidal activity of daptomycin against methicillin-resistant and methicillin-susceptible Staphylococcus aureus peritonitis in mice as measured with bioluminescent bacteria” (2007).
Converted amounts (≈) assume the structure as drawn.

Legend:
Assay type in all cases: functional
Staphylococcus aureus [1] = experiment: Reduction in bioluminescent methicillin-sensitive Staphylococcus aureus Xen29 in immunocompetent CD1 mouse with peritonitis at 100 mg/kg, sc after 3 hrs relative to control; set-up: scale not given: the % may be the effect or the level left; conditions: route subcutaneous
How it was run: (§1)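 Peritonitis in healthy female CD-1 mice (n = 5/group): i.p. Xen-29 (2 × 10^7 to 5 × 10^8 CFU) in 6% mucin, then a single s.c. or gavage dose at 1 h. Controls got saline 10 ml/kg s.c. Mice were anesthetized hourly (pentobarbital 60 mg/kg i.p. or isoflurane) and imaged ventral side up for 1–5 min, to 5 h postdosing. Total flux (photons/s/cm2) over the infected region was averaged per group. Percent reduction is versus time-matched saline controls.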

Staphylococcus aureus [2] = experiment: Antibacterial activity against methicillin-susceptible Staphylococcus aureus Xen29 infected nonneutropenic CD1 mouse assessed as mouse survival at 50 mg/kg, sc after 7 days; conditions: 168 h, route subcutaneous
How it was run: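 Healthy female CD-1 mice (20–25 g) were infected i.p. with a lethal dose of lux strain (2 × 10^7 to 5 × 10^8 CFU/mouse) from an overnight Mueller-Hinton culture suspended in 6% hog gastric mucin. A single s.c. dose was given 1 h post-inoculation. Survival was recorded daily for 7 days, n=5/group.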

Staphylococcus aureus [3] = experiment: Antimicrobial activity against bioluminescent methicillin-resistant Staphylococcus aureus Xen1
How it was run: (§2)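 MIC by broth microdilution following CLSI guidelines against bioluminescent lux-carrying strains (Xen-1 plasmid-borne lux, Xen-29 chromosomal lux), grown overnight in Mueller-Hinton broth at 37°C.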

Staphylococcus aureus [4] = experiment: Reduction in bioluminescent methicillin-sensitive Staphylococcus aureus Xen29 in immunocompetent CD1 mouse with peritonitis at 100 mg/kg, sc relative to control; set-up: scale not given: the % may be the effect or the level left; conditions: route subcutaneous; how it was run: as §1
Staphylococcus aureus [5] = experiment: Reduction in bioluminescent methicillin-sensitive Staphylococcus aureus Xen29 in neutropenic CD1 mouse with peritonitis at 100 mg/kg, sc after 5 hrs relative to control; set-up: scale not given: the % may be the effect or the level left; conditions: route subcutaneous
How it was run: (§3)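 Neutropenia was induced with cyclophosphamide 150 mg/kg i.p. at day −4 and 100 mg/kg i.p. at day −1. Mice were then infected i.p. with Xen-29 (2 × 10^7 to 5 × 10^8 CFU) in 6% mucin (n = 5/group) and dosed once, s.c. or by gavage, at 1 h. Luminescence was imaged hourly under anesthesia, 0–5 h postdosing. Mean region-of-interest flux is given as percent reduction versus time-matched saline (10 ml/kg s.c.) controls.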

Staphylococcus aureus [6] = experiment: Antibacterial activity against methicillin-resistant Staphylococcus aureus Xen1 infected neutropenic CD1 mouse assessed as mortality at 100 mg/kg, po within 24 hrs; conditions: Xen1, 24 h
How it was run: (§4)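 Female CD-1 mice (20–25 g) were made neutropenic with cyclophosphamide i.p. at 150 mg/kg 4 days and 100 mg/kg 1 day before infection. They were infected i.p. with a lethal dose of lux strain (2 × 10^7 to 5 × 10^8 CFU/mouse) suspended in 6% hog gastric mucin. A single s.c. or gavage dose was given 1 h later. Survivors were counted daily for 7 days, n=5/group.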

Staphylococcus aureus [7] = experiment: Reduction in bioluminescent methicillin-sensitive Staphylococcus aureus Xen29 in neutropenic CD1 mouse with peritonitis at 100 mg/kg, sc after 4 hrs relative to control; set-up: scale not given: the % may be the effect or the level left; conditions: route subcutaneous; how it was run: as §3
Staphylococcus aureus [8] = experiment: Reduction in bioluminescent methicillin-sensitive Staphylococcus aureus Xen29 in immunocompetent CD1 mouse at 100 mg/kg, sc after 4 hrs relative to control; set-up: scale not given: the % may be the effect or the level left; conditions: route subcutaneous; how it was run: as §1
Staphylococcus aureus [9] = experiment: Protection against methicillin-susceptible Staphylococcus aureus Xen29 infection in nonneutropenic CD1 mouse at 100 mg/kg, po after 7 days
How it was run: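 Female CD-1 mice (20–25 g, n = 5/group) were given an i.p. lethal inoculum of lux-bearing MSSA Xen-29 (2 × 10^7 to 5 × 10^8 CFU/mouse) suspended in 6% hog gastric mucin. A single dose was given by gavage 1 h after inoculation. Survival was recorded daily for 7 days after inoculation.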

Staphylococcus aureus [10] = experiment: Antibacterial activity against methicillin-susceptible Staphylococcus aureus Xen29 infected neutropenic CD1 mouse assessed as mortality at 100 mg/kg, po within 24 hrs; conditions: Xen29, 24 h; how it was run: as §4
Staphylococcus aureus [11] = experiment: Reduction in bioluminescent methicillin-sensitive Staphylococcus aureus Xen29 in neutropenic CD1 mouse with peritonitis at 100 mg/kg, sc after 3 hrs relative to control; set-up: scale not given: the % may be the effect or the level left; conditions: route subcutaneous; how it was run: as §3
Staphylococcus aureus [12] = experiment: Reduction in bioluminescent methicillin-sensitive Staphylococcus aureus Xen29 in neutropenic CD1 mouse with peritonitis at 100 mg/kg, sc after 2 hrs relative to control; set-up: scale not given: the % may be the effect or the level left; conditions: route subcutaneous; how it was run: as §3
Staphylococcus aureus [13] = experiment: Antimicrobial activity against bioluminescent methicillin-susceptible Staphylococcus aureus Xen29; how it was run: as §2
Staphylococcus aureus [14] = experiment: Reduction in bioluminescent methicillin-sensitive Staphylococcus aureus Xen29 in immunocompetent CD1 mouse with peritonitis at 100 mg/kg, sc after 5 hrs relative to control; set-up: scale not given: the % may be the effect or the level left; conditions: route subcutaneous; how it was run: as §1
Staphylococcus aureus [15] = experiment: Antibacterial activity against methicillin-susceptible Staphylococcus aureus Xen29 infected neutropenic CD1 mouse assessed as mortality at 100 mg/kg, po after 4 days; how it was run: as §4
Staphylococcus aureus [16] = experiment: Antibacterial activity against methicillin-resistant Staphylococcus aureus Xen1 infected neutropenic CD1 mouse assessed as mortality at 100 mg/kg, po after 4 days; how it was run: as §4

| SMILES | Activity (Staphylococcus aureus [1]) [%] | survival at 50 mg/kg (Staphylococcus aureus [2]) [%] | MIC (Staphylococcus aureus [3]) [µg/mL] | Activity (Staphylococcus aureus [4]) [%] | Activity (Staphylococcus aureus [5]) [%] | survival at 100 mg/kg (Staphylococcus aureus [6]) [%] | Activity (Staphylococcus aureus [7]) [%] | Activity (Staphylococcus aureus [8]) [%] | Activity (Staphylococcus aureus [9]) [%] | survival at 100 mg/kg (Staphylococcus aureus [10]) [%] | Activity (Staphylococcus aureus [11]) [%] | Activity (Staphylococcus aureus [12]) [%] | MIC (Staphylococcus aureus [13]) [µg/mL] | Activity (Staphylococcus aureus [14]) [%] | Activity (Staphylococcus aureus [15]) [%] | Activity (Staphylococcus aureus [16]) [%] |
| --- | --- | --- | --- | --- | --- | --- | --- | --- | --- | --- | --- | --- | --- | --- | --- | --- |
| CCOc1ccc2ccccc2c1C(=O)N[C@@H]1C(=O)N2[C@@H]1SC(C)(C)[C@@H]2C(=O)O [NAFCILLIN] | 93 | 100 | 64 (≈ 154 µM) | 82 | 99.2 | 100 | 98.3 | 96 | 100 | 100 | 95.6 | 84 | 0.5 (≈ 1.21 µM) | 98 | – | – |
| CN[C@H](CC(C)C)C(=O)N[C@H]1C(=O)N[C@@H](CC(N)=O)C(=O)N[C@H]2C(=O)N[C@H]3C(=O)N[C@H](C(=O)N[C@H](C(=O)O)c4cc(O)cc(O)c4-c4cc3ccc4O)[C@H](O)c3ccc(c(Cl)c3)Oc3cc2cc(c3O[C@@H]2O[C@H](CO)[C@@H](O)[C@H](O)[C@H]2O[C@H]2C[C@](C)(N)[C@H](O)[C@H](C)O2)Oc2ccc(cc2Cl)[C@H]1O [VANCOMYCIN] | – | – | – | – | – | 100 | – | – | – | 100 | – | – | – | – | 100 | 100 |
